Data as given in ChEMBL document CHEMBL5058577, “EUbOPEN Chemogenomics Library 2 (Multiplex)” (2022).

Tested on: U2OS
Experiment: Multiplex assay against U2OS
Type: toxicity, cell-based
Details: human
Procedure, shortened: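 At seeding, live cells were stained with Hoechst33342, BioTracker Green Microtubule Cytoskeleton Dye, MitoTracker Red and Annexin V Alexa Fluor 680. After compound addition they were imaged on a CQ1 microscope at 37°C and 5% CO2, and CellPathfinder machine-learning gating sorted them into Hoechst high-intensity objects or normal cells, with normal cells further split into healthy, pyknosed or fragmented nuclei and pyknosed cells into mitotic or apoptotic. Tubulin, mitochondrial-mass and membrane-permeability phenotypes are given as per cents of cells with healthy nuclei.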

[1] = 12 h, 1 µM, compound concentration 1 uM, replicate 1
[2] = 12 h, 1 µM, compound concentration 1 uM, replicate 2
[3] = 12 h, 10 µM, compound concentration 10 uM, replicate 1
[4] = 12 h, 10 µM, compound concentration 10 uM, replicate 2
[5] = 24 h, 1 µM, compound concentration 1 uM, replicate 1
[6] = 24 h, 1 µM, compound concentration 1 uM, replicate 2
[7] = 24 h, 10 µM, compound concentration 10 uM, replicate 1
[8] = 24 h, 10 µM, compound concentration 10 uM, replicate 2
[9] = 48 h, 1 µM, compound concentration 1 uM, replicate 1
[10] = 48 h, 1 µM, compound concentration 1 uM, replicate 2
[11] = 48 h, 10 µM, compound concentration 10 uM, replicate 1
[12] = 48 h, 10 µM, compound concentration 10 uM, replicate 2

Structure (SMILES): COC[C@@H](c1ccc(C(F)(F)F)cc1)N1CCN(C2(C)CCN(C(=O)c3c(C)ncnc3C)CC2)C[C@@H]1C.O=C(O)/C=C\C(=O)O [VICRIVIROC MALEATE]
- Population Apoptotic (%) [1]: 82%
- Population Fragmented Nuclei (%) [1]: 34%
- Population Healthy Nuclei (%) [1]: 54%
- Population Hoechst High Intensity Objects (%) [1]: 4%
- Population Membrane Permeable-Phenotype (%) [1]: 8%
- Population Mitochondria Different-Phenotype (%) [1]: 4%
- Population Mitotic Cells (%) [1]: 17%
- Population Normal (%) [1]: 95%
- Population Pyknosed Nuclei (%) [1]: 11%
- Population Tubulin-Different-Phenotype (%) [1]: 3%
- Total Cell Count [1]: 261
- Population Apoptotic (%) [2]: 81%
- Population Fragmented Nuclei (%) [2]: 21%
- Population Healthy Nuclei (%) [2]: 67%
- Population Hoechst High Intensity Objects (%) [2]: 2%
- Population Membrane Permeable-Phenotype (%) [2]: 11%
- Population Mitochondria Different-Phenotype (%) [2]: 14%
- Population Mitotic Cells (%) [2]: 18%
- Population Normal (%) [2]: 97%
- Population Pyknosed Nuclei (%) [2]: 10%
- Population Tubulin-Different-Phenotype (%) [2]: 7%
- Total Cell Count [2]: 105
- Population Apoptotic (%) [3]: 86%
- Population Fragmented Nuclei (%) [3]: 26%
- Population Healthy Nuclei (%) [3]: 65%
- Population Hoechst High Intensity Objects (%) [3]: 1%
- Population Membrane Permeable-Phenotype (%) [3]: 13%
- Population Mitochondria Different-Phenotype (%) [3]: 3%
- Population Mitotic Cells (%) [3]: 13%
- Population Normal (%) [3]: 98%
- Population Pyknosed Nuclei (%) [3]: 8%
- Population Tubulin-Different-Phenotype (%) [3]: 3%
- Total Cell Count [3]: 270
- Population Apoptotic (%) [4]: 33%
- Population Fragmented Nuclei (%) [4]: 28%
- Population Hoechst High Intensity Objects (%) [4]: 2%
- Population Membrane Permeable-Phenotype (%) [4]: 5%
- Population Mitochondria Different-Phenotype (%) [4]: 6%
- Population Mitotic Cells (%) [4]: 66%
- Population Normal (%) [4]: 97%
- Population Pyknosed Nuclei (%) [4]: 6%
- Population Tubulin-Different-Phenotype (%) [4]: 6%
- Total Cell Count [4]: 91
- Population Apoptotic (%) [5]: 77%
- Population Fragmented Nuclei (%) [5]: 25%
- Population Healthy Nuclei (%) [5]: 67%
- Population Hoechst High Intensity Objects (%) [5]: 3%
- Population Membrane Permeable-Phenotype (%) [5]: 5%
- Population Mitochondria Different-Phenotype (%) [5]: 3%
- Population Mitotic Cells (%) [5]: 22%
- Population Normal (%) [5]: 96%
- Population Pyknosed Nuclei (%) [5]: 7%
- Population Tubulin-Different-Phenotype (%) [5]: 2%
- Total Cell Count [5]: 301
- Population Apoptotic (%) [6]: 93%
- Population Fragmented Nuclei (%) [6]: 20%
- Population Healthy Nuclei (%) [6]: 64%
- Population Hoechst High Intensity Objects (%) [6]: 4%
- Population Membrane Permeable-Phenotype (%) [6]: 10%
- Population Mitochondria Different-Phenotype (%) [6]: 14%
- Population Mitotic Cells (%) [6]: 6%
- Population Normal (%) [6]: 95%
- Population Pyknosed Nuclei (%) [6]: 15%
- Population Tubulin-Different-Phenotype (%) [6]: 10%
- Total Cell Count [6]: 111
- Population Apoptotic (%) [7]: 80%
- Population Fragmented Nuclei (%) [7]: 25%
- Population Healthy Nuclei (%) [7]: 68%
- Population Hoechst High Intensity Objects (%) [7]: 1%
- Population Membrane Permeable-Phenotype (%) [7]: 3%
- Population Mitochondria Different-Phenotype (%) [7]: 3%
- Population Mitotic Cells (%) [7]: 19%
- Population Normal (%) [7]: 98%
- Population Pyknosed Nuclei (%) [7]: 6%
- Population Tubulin-Different-Phenotype (%) [7]: 2%
- Total Cell Count [7]: 326
- Population Apoptotic (%) [8]: 83%
- Population Membrane Permeable-Phenotype (%) [8]: 4%
- Population Mitochondria Different-Phenotype (%) [8]: 2%
- Population Mitotic Cells (%) [8]: 16%
- Population Tubulin-Different-Phenotype (%) [8]: 7%
- Total Cell Count [8]: 99
- Population Apoptotic (%) [9]: 78%
- Population Fragmented Nuclei (%) [9]: 20%
- Population Healthy Nuclei (%) [9]: 68%
- Population Hoechst High Intensity Objects (%) [9]: 3%
- Population Membrane Permeable-Phenotype (%) [9]: 3%
- Population Mitochondria Different-Phenotype (%) [9]: 2%
- Population Mitotic Cells (%) [9]: 21%
- Population Normal (%) [9]: 96%
- Population Pyknosed Nuclei (%) [9]: 10%
- Population Tubulin-Different-Phenotype (%) [9]: 1%
- Total Cell Count [9]: 416
- Population Apoptotic (%) [10]: 93%
- Population Fragmented Nuclei (%) [10]: 25%
- Population Healthy Nuclei (%) [10]: 62%
- Population Hoechst High Intensity Objects (%) [10]: 1%
- Population Membrane Permeable-Phenotype (%) [10]: 13%
- Population Mitochondria Different-Phenotype (%) [10]: 11%
- Population Mitotic Cells (%) [10]: 6%
- Population Normal (%) [10]: 98%
- Population Pyknosed Nuclei (%) [10]: 11%
- Population Tubulin-Different-Phenotype (%) [10]: 10%
- Total Cell Count [10]: 142
- Population Apoptotic (%) [11]: 80%
- Population Fragmented Nuclei (%) [11]: 19%
- Population Healthy Nuclei (%) [11]: 70%
- Population Hoechst High Intensity Objects (%) [11]: 2%
- Population Membrane Permeable-Phenotype (%) [11]: 3%
- Population Mitochondria Different-Phenotype (%) [11]: 2%
- Population Mitotic Cells (%) [11]: 20%
- Population Normal (%) [11]: 97%
- Population Pyknosed Nuclei (%) [11]: 9%
- Population Tubulin-Different-Phenotype (%) [11]: 1%
- Total Cell Count [11]: 437
- Population Apoptotic (%) [12]: 93%
- Population Fragmented Nuclei (%) [12]: 18%
- Population Healthy Nuclei (%) [12]: 68%
- Population Hoechst High Intensity Objects (%) [12]: 5%
- Population Mitochondria Different-Phenotype (%) [12]: 6%
- Population Mitotic Cells (%) [12]: 6%
- Population Normal (%) [12]: 94%
- Population Pyknosed Nuclei (%) [12]: 12%
- Population Tubulin-Different-Phenotype (%) [12]: 6%
- Total Cell Count [12]: 140
